These results are taken from ChEMBL document CHEMBL4138297, “N-Leucinyl Benzenesulfonamides as Structurally Simplified Leucyl-tRNA Synthetase Inhibitors” (ACS Med Chem Lett, 2018).

≈ marks a conversion by molar mass, not a printed value. Calls of active or inactive are those of the source. The rule behind the calls is not given here. Some results are limits rather than exact numbers.

Assay [1] has as its target T1, Leucine--tRNA ligase (Escherichia coli (strain K12), UniProt P07813). In words: Displacement of IK-698 from Escherichia coli LeuRS by isothermal titration calorimetric calorimetry. Background: In ITC the heat of successive injections is recorded.
Assay [2] addresses T1, Leucine--tRNA ligase. Description: Inhibition of Escherichia coli LeuRS expressed in Escherichia coli M15 cells assessed as reduction in ATP consumption.
Assay [3] addresses T2, Leucine--tRNA ligase (Staphylococcus aureus (strain NCTC 8325), UniProt Q2FXH2).
T2 sequence (Q2FXH2 whole entry): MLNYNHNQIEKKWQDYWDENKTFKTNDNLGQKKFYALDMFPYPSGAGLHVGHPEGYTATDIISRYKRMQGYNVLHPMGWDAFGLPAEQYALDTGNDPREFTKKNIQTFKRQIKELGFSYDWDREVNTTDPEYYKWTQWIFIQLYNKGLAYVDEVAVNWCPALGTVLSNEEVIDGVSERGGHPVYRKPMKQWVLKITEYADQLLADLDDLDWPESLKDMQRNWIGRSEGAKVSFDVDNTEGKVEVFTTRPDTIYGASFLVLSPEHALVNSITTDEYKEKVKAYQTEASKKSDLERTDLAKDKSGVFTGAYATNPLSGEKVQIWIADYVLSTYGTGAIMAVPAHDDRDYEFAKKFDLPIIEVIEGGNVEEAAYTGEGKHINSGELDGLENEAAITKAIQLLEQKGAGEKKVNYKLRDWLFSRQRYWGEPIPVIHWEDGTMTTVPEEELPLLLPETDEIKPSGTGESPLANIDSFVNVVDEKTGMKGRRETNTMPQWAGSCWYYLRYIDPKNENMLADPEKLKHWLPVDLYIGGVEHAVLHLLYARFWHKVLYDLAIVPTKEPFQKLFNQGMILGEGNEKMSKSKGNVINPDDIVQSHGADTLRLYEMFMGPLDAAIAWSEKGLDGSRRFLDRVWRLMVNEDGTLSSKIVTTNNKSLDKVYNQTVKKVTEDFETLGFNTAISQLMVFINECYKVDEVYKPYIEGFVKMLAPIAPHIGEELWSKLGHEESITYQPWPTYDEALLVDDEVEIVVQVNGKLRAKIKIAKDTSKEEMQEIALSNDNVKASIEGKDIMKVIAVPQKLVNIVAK
Description: Inhibition of Staphylococcus aureus LeuRS expressed in Escherichia coli M15 cells assessed as reduction in ATP consumption.

Assay [4] deals with T3, Leucine--tRNA ligase, cytoplasmic (Homo sapiens, UniProt Q9P2J5). Description: Inhibition of human LeuRS assessed as reduction in ATP consumption.
Assay [5] concerns Escherichia coli. Description: Antibacterial activity against Escherichia coli BW25113 harboring tolC deletion mutant after 18 hrs by broth microdilution method. The assay is classed as functional, organism-based. The method, boiled down: (§1)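 MIC (ug/mL) against single-gene deletion derivatives of the standard laboratory E. coli strain BW25113 lacking multidrug efflux components (ΔacrA, ΔacrB, ΔtolC). The parent BW25113 strain was tested alongside.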
(Broth dilution looks for growth in wells or tubes with falling amounts of substance.)

Assay [6] deals with Escherichia coli. In words: Antibacterial activity against Escherichia coli BW25113 harboring AcrA deletion mutant after 18 hrs by broth microdilution method. The assay is classed as functional, organism-based. A digest of the protocol:
as §1

In assay [7] the test system is Escherichia coli. Description: Antibacterial activity against Escherichia coli BW25113 harboring AcrB deletion mutant after 18 hrs by broth microdilution method. Format: functional, organism-based. A digest of the protocol:
as §1

Assay [8] has as its target T1, Leucine--tRNA ligase. Description: Binding affinity to Escherichia coli LeuRS by isothermal titration calorimetric calorimetry.
Assay [9] has as its system Escherichia coli. In words: Antibacterial activity against Escherichia coli BW25113 after 18 hrs by broth microdilution method. Format: functional. To be noted: BW25113, 18 h. A digest of the protocol:
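Standard laboratory E. coli strain BW25113, wild type for efflux; MIC recorded in ug/mL. The same susceptibility testing was also run on BW25113 derivatives deleted for the multidrug efflux components tolC, acrA or acrB.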

Assay [10] concerns Escherichia coli. Description: Antibacterial activity against Escherichia coli ATCC 25922 after 18 hrs by broth microdilution method. The assay is classed as functional. The following applies: ATCC 25922, 18 h.
For the next assay, the system named is Klebsiella pneumoniae. Description: Antibacterial activity against Klebsiella pneumoniae clinical isolate after 18 hrs by broth microdilution method. Format: functional.
A further assay has as its system Pseudomonas aeruginosa. In words: Antibacterial activity against Pseudomonas aeruginosa PAO1 after 18 hrs by broth microdilution method. The assay is classed as functional. To be noted: PAO1, 18 h.
The subject of another assay is Acinetobacter baumannii. Description: Antibacterial activity against Acinetobacter spp ATCC 19606 after 18 hrs by broth microdilution method. The assay is classed as functional. The following applies: ATCC 19606 = CIP 70.34 = JCM 6841, 18 h.
The test system of a further assay is Enterobacter cloacae. Description: Antibacterial activity against Enterobacter cloacae clinical isolate after 18 hrs by broth microdilution method. The assay is classed as functional.
The test system of the next assay is Staphylococcus aureus. Description: Antibacterial activity against Staphylococcus aureus JE2 after 18 hrs by broth microdilution method. To be noted: JE2, 18 h. The assay is classed as functional.
The target of assay [11] is T4, Leucyl-tRNA synthetase, putative (Trypanosoma brucei brucei (strain 927/4 GUTat10.1), UniProt Q386D9).
T4 sequence (Q386D9 whole entry): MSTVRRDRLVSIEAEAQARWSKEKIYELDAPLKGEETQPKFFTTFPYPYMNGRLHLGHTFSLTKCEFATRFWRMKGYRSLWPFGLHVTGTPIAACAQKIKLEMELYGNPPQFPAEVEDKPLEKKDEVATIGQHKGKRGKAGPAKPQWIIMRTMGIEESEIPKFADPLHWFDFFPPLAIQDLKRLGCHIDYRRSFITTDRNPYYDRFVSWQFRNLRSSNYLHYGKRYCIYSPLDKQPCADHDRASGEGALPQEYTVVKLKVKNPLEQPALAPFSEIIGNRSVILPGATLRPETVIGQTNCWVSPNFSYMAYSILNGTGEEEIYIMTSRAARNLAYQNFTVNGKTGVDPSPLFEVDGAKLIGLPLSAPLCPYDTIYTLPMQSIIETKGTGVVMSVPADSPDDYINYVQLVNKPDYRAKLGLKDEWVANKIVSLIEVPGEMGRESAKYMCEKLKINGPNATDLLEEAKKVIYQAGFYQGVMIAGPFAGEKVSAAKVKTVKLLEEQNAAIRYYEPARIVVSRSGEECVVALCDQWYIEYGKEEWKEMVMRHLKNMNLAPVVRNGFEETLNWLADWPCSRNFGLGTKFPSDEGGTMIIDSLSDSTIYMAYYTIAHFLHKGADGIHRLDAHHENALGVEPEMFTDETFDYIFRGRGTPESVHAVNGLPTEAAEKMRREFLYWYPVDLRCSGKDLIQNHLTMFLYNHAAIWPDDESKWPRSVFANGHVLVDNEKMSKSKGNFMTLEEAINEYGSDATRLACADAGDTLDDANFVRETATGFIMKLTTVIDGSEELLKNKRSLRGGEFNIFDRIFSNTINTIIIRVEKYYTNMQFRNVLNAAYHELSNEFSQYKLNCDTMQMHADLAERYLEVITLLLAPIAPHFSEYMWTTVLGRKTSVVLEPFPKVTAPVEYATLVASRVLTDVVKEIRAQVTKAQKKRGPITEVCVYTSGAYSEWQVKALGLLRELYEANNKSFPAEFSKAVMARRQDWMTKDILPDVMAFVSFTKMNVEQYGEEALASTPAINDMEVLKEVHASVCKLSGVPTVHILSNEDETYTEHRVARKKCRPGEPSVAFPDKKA
Description: Inhibition of Trypanosoma brucei LeuRS assessed as reduction in protein synthesis pretreated for 20 mins in presence of [14C]Leu followed by ATP addition measured after 15 mins by scintillation counting method.

Assay [12] addresses T3, Leucine--tRNA ligase, cytoplasmic. In words: Inhibition of human cytoplasmic LeuRS assessed as reduction in protein synthesis measured after 10 mins in presence of [3H]Leu by scintillation counting method.

T1 sequence (P07813 whole entry): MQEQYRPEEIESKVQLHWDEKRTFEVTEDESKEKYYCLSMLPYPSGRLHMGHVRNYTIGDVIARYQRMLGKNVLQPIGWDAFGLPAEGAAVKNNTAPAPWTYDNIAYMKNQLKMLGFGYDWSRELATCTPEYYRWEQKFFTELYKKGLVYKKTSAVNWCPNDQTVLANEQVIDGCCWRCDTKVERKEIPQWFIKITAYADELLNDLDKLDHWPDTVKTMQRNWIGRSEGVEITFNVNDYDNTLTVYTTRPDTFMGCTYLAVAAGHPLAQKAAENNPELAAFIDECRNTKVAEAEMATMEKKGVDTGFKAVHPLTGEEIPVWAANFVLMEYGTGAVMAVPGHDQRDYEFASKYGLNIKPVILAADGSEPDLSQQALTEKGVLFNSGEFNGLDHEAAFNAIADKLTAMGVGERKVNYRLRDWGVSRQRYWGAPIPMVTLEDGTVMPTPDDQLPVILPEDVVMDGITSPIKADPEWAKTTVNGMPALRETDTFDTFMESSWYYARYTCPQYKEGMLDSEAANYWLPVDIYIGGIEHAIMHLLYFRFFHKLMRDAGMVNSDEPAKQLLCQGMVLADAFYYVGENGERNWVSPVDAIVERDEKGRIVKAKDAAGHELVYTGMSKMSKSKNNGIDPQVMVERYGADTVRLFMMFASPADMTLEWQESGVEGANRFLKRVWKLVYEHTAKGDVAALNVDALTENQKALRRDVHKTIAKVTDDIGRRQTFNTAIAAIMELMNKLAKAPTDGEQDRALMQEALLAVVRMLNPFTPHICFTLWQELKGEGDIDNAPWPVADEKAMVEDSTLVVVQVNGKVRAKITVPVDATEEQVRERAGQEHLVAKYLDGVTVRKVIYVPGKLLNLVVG
T3 sequence (Q9P2J5 whole entry): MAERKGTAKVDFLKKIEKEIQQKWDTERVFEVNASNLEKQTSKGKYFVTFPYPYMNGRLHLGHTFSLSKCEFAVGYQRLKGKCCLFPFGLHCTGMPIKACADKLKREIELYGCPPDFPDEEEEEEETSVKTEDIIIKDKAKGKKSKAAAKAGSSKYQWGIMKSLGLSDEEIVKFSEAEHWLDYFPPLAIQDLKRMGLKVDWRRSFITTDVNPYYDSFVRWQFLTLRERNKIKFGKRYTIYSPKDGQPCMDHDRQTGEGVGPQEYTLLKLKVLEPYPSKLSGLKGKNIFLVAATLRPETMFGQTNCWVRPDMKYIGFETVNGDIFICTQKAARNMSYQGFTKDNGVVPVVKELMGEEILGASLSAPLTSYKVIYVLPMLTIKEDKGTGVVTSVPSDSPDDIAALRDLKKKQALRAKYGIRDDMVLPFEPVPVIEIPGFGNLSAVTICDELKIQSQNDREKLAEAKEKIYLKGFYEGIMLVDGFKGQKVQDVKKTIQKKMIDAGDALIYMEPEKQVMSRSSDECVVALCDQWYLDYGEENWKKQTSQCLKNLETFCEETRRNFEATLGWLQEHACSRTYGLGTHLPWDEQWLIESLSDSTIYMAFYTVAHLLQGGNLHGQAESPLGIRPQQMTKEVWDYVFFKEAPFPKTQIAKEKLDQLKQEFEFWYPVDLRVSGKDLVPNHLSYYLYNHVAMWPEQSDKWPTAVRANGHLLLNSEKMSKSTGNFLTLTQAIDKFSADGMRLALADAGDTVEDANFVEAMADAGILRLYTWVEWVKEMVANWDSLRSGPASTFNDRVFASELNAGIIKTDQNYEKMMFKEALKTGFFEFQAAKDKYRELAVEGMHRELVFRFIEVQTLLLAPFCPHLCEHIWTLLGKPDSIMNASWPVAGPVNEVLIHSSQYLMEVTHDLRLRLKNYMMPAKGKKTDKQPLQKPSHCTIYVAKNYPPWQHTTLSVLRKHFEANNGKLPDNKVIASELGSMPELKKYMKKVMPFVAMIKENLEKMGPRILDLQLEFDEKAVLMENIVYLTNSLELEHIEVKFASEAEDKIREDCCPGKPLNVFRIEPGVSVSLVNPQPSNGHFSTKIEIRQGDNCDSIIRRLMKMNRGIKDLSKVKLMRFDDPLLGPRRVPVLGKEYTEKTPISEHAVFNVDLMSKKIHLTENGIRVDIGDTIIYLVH

With `CC(C)C[C@H](N)C(=O)NS(=O)(=O)c1cccc(-c2cc(-c3ccccc3)nc(N)n2)c1`, the Kd (usually a measure of binding affinity in units of concentration) on Leucine--tRNA ligase [1] came out at 56 nM. Moreover, the IC50 (usually the concentration needed to halve the response being measured) is 224 nM at Leucine--tRNA ligase [2], 3600 nM at Leucine--tRNA ligase [3] and 33 nM in assay [4].

Consider `CC(C)C[C@H](N)C(=O)NS(=O)(=O)c1cccc(-c2ccncc2)c1`, for which the Kd at Leucine--tRNA ligase [1] came to 10.9 nM. Besides, the IC50 was found to be 920 nM on Leucine--tRNA ligase [3] and 1200 nM in assay [4].

On Leucine--tRNA ligase [1], `CC(C)C[C@H](N)C(=O)NS(=O)(=O)c1cccc(-c2cccc(N)n2)c1` came in with a Kd of 13.9 nM. For the same compound, the IC50 at Leucine--tRNA ligase [2] is 23 nM; on Leucine--tRNA ligase [3], 1700 nM; in assay [4] it was 850 nM.

On to `Cc1cc(-c2cccc(S(=O)(=O)NC(=O)[C@@H](N)CC(C)C)c2)nc(N)n1`, for which, at Leucine--tRNA ligase [1], the Kd stood at 10 nM. In addition, the figures for the IC50 (on Leucine--tRNA ligase [2]; on Leucine--tRNA ligase [3]; in assay [4]) were 41 nM, 4400 nM and 160 nM, respectively. In addition, the result in the assay on Escherichia coli [5], with Escherichia coli [6] and in the assay on Escherichia coli [7] was Active.

`CC(C)C[C@H](N)C(=O)NS(=O)(=O)c1cccc(-c2ccnc(N)n2)c1` returned a Kd at Leucine--tRNA ligase [1] of 14.5 nM. Also, the results for the IC50 (at Leucine--tRNA ligase [3]; in assay [4]) were 9200 nM and 3900 nM, respectively.

Regarding `CC(C)C[C@H](N)C(=O)NS(=O)(=O)c1ccccc1`, the Kd at Leucine--tRNA ligase [8] was determined as 92.9 nM. In addition, in [4], the IC50 was determined as 1100 nM. The MIC (usually the least concentration at which growth counts as inhibited) against Escherichia coli [9] was greater than 128 µg/mL; in the assay on Escherichia coli [10], 8 µg/mL (≈ 29.6 µM); in the assay on Klebsiella pneumoniae, 64 µg/mL (≈ 237 µM); against Pseudomonas aeruginosa it was 64 µg/mL (≈ 237 µM); with Acinetobacter baumannii it was 64 µg/mL (≈ 237 µM); in the assay with Enterobacter cloacae it was 128 µg/mL (≈ 473 µM). This compound also displayed an MIC in the assay on Staphylococcus aureus greater than 256 µg/mL. Also, the result in the assay on Escherichia coli [5] was Active.

Consider `CC(C)C[C@H](N)C(=O)NS(=O)(=O)c1cccc(-c2ccnc(N)c2)c1`, for which the Kd on Leucine--tRNA ligase [1] is 12.8 nM. Also, the results for the IC50 (at Leucine--tRNA ligase [2]; on Leucine--tRNA ligase [3]; in assay [4]) were 14 nM, 650 nM and 490 nM, respectively.

In turn, `Cc1cc(-c2cccc(S(=O)(=O)NC(=O)[C@@H](N)CC(C)C)c2)ncn1` gave a Kd at Leucine--tRNA ligase [1] of 22 nM. For the same compound, the IC50 on Leucine--tRNA ligase [2] came out at 47 nM; on Leucine--tRNA ligase [3], 2700 nM; in assay [4], 2000 nM.

Turning to `CC(C)C[C@H](N)C(=O)NS(=O)(=O)c1ccc2ccccc2c1`, binding on Leucine--tRNA ligase [1] was put at a Kd of 64 nM. The IC50 in assay [4] was determined as 220 nM.

Regarding `CC(C)C[C@H](N)C(=O)NS(=O)(=O)c1cccc(-c2ccccc2)c1`, at Leucine--tRNA ligase [1], binding was put at a Kd of 10.2 nM. The IC50 on Leucine--tRNA ligase [3] amounted to 640 nM; in assay [4], 3400 nM.

As to `CC(C)C[C@H](N)C(=O)NS(=O)(=O)c1cccc(NC(=S)NC(=O)COc2ccc(Br)cc2Cl)c1`, the IC50 in assay [11] stood at 1100 nM; in assay [12], 4500 nM.
